Data as given in the M2OR odorant receptor database.
Residue numbers refer to the chain shown, from its start.

Experiments:
Conditions in all cases: stereoisomer not certain
OR4S2 (Homo sapiens) = biological target: T1, OR4S2 (Homo sapiens) (UniProt Q8NH73)
T1 sequence (whole entry): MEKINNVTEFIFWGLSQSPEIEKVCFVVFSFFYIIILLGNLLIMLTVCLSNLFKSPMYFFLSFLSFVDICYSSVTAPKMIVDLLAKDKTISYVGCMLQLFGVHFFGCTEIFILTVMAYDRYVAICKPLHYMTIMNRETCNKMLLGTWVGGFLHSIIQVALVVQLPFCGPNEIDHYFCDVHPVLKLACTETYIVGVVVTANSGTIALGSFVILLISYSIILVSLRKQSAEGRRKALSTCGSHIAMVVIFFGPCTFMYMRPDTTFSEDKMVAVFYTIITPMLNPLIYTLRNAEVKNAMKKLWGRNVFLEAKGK
Summary of the method: (§1)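 Assay methods differ from source to source, frequently being transient luciferase assays in mammalian cell lines. For each receptor–molecule pair, the label responsive (active) applies when the original authors judged the measured signal statistically different from baseline, and non-responsive (inactive) applies otherwise.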

OR4X1 (Homo sapiens) = biological target: T2, OR4X1 (Homo sapiens) (UniProt Q8NH49)
T2 sequence (whole entry): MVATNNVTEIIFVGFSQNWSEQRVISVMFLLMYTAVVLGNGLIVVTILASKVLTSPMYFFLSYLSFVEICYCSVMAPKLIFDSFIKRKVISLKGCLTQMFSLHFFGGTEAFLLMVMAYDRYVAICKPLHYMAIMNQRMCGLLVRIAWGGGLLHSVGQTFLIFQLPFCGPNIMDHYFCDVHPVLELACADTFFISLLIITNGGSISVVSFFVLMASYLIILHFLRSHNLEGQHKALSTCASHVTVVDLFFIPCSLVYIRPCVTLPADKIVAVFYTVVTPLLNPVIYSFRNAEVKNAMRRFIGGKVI
Summary of the method: as §1

OR4X2 (Homo sapiens) = biological target: T3, OR4X2 (Homo sapiens) (UniProt Q8NGF9)
T3 sequence (whole entry): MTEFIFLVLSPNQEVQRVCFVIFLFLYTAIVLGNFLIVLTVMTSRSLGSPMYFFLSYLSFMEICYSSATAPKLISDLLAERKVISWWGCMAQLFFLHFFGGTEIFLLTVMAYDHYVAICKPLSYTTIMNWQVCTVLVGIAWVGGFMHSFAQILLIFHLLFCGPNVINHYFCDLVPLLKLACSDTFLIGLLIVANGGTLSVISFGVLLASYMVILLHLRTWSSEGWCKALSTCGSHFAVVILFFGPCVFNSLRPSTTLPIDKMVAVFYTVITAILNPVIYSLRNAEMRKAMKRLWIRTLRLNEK
Summary of the method: as §1

OR51A2 (Homo sapiens) = biological target: T4, OR51A2 (Homo sapiens) (UniProt Q8NGJ7)
T4 sequence (whole entry): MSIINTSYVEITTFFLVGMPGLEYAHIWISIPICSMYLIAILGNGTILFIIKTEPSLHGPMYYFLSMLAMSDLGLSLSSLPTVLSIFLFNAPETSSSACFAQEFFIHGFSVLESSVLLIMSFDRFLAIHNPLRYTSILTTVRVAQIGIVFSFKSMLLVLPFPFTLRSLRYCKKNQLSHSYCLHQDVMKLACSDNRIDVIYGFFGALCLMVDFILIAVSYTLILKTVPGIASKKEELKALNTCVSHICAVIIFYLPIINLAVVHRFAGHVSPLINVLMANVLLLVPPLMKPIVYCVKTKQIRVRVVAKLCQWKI
Summary of the method: as §1

OR51A4 (Homo sapiens) = biological target: T5, OR51A4 (Homo sapiens) (UniProt Q8NGJ6)
T5 sequence (whole entry): T4 sequence (whole entry) with G59E, T94I, S97N, S167N, P227L, E235Q, G267R, M288T, K289N, W311R
Summary of the method: as §1

OR51A7 (Homo sapiens) = biological target: T6, OR51A7 (Homo sapiens) (UniProt Q8NH64)
T6 sequence (whole entry): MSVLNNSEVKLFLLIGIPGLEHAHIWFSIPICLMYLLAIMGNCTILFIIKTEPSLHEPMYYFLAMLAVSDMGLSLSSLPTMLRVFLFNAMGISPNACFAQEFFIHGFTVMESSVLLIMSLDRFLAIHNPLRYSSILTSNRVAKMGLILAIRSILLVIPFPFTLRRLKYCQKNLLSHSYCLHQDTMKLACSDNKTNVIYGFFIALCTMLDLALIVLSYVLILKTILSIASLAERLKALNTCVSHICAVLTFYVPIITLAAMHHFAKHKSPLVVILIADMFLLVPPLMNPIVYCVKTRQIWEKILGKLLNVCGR
Summary of the method: as §1

OR51B2 (Homo sapiens) = biological target: T7, OR51B2 (Homo sapiens) (UniProt Q9Y5P1)
T7 sequence (whole entry): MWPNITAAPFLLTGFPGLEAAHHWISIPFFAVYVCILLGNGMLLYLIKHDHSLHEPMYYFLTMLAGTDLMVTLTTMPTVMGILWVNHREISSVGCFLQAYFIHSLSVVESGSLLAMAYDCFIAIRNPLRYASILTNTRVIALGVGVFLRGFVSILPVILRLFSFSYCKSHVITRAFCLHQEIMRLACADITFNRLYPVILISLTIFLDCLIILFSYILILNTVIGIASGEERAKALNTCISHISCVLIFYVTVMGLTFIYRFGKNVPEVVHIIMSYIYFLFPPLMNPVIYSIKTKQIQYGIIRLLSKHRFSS
Summary of the method: as §1

OR51B4 (Homo sapiens) = biological target: T8, OR51B4 (Homo sapiens) (UniProt Q9Y5P0)
T8 sequence (whole entry): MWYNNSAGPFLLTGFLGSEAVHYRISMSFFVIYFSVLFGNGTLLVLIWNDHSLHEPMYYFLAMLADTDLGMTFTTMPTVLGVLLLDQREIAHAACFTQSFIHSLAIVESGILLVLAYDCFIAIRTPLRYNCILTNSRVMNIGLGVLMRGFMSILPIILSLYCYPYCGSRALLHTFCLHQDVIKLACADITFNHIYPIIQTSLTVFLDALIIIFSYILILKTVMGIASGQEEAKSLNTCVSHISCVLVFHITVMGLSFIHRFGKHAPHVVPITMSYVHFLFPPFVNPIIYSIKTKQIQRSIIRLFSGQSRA
Summary of the method: as §1

OR51B5 (Homo sapiens) = biological target: T9, OR51B5 (Homo sapiens) (UniProt Q9H339)
T9 sequence (whole entry): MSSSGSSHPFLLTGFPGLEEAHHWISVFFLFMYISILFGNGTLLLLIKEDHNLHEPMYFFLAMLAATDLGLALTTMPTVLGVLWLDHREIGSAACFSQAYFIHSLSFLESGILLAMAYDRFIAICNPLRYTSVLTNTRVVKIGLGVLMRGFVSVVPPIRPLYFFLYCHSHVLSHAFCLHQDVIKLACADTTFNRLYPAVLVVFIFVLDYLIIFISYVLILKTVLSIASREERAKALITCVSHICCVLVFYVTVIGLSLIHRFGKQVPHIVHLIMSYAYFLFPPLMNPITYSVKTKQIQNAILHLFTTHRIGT
Summary of the method: as §1

OR51B6 (Homo sapiens) = biological target: T10, OR51B6 (Homo sapiens) (UniProt Q9H340)
T10 sequence (whole entry): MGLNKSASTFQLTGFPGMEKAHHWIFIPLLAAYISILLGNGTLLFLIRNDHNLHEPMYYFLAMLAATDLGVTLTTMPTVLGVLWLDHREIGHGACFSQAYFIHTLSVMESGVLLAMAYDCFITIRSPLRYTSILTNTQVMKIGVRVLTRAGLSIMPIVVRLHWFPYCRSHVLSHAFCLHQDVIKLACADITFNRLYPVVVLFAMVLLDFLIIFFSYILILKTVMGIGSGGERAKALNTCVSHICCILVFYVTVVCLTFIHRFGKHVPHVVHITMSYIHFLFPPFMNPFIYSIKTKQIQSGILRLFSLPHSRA
Summary of the method: as §1

OR51D1 (Homo sapiens) = biological target: T11, OR51D1 (Homo sapiens) (UniProt Q8NGF3)
T11 sequence (whole entry): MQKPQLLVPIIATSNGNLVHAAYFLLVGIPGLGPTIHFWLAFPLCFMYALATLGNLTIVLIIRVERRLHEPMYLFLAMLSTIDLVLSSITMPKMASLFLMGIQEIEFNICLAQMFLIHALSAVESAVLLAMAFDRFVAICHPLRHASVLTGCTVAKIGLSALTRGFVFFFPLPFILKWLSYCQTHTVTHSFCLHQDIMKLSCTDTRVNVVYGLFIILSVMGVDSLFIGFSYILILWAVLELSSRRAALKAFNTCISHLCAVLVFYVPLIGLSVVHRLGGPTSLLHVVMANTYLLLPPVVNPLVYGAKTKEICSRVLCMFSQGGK
Summary of the method: as §1

OR51E1 (Homo sapiens) = biological target: T12, OR51E1 (Homo sapiens) (UniProt Q8TCB6)
T12 sequence (whole entry): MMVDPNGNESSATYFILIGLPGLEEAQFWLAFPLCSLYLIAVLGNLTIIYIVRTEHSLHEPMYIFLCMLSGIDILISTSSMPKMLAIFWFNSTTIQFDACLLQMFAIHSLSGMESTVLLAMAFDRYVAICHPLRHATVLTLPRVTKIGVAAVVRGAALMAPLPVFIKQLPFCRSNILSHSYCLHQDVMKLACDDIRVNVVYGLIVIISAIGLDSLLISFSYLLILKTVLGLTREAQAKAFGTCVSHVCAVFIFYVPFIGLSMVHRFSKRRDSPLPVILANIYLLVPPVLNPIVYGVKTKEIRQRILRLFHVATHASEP
Summary of the method: as §1

OR51E2 (Homo sapiens) = biological target: T13, OR51E2 (Homo sapiens) (UniProt Q9H255)
T13 sequence (whole entry): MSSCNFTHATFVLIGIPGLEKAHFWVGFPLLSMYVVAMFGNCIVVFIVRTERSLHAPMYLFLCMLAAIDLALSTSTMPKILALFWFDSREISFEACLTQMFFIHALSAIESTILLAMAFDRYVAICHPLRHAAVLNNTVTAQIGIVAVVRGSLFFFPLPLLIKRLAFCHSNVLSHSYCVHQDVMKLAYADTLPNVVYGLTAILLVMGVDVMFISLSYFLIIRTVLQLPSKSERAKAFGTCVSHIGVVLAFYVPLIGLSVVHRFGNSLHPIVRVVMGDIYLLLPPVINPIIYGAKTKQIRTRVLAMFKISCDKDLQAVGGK
Summary of the method: as §1

OR51F2 (Homo sapiens) = biological target: T14, OR51F2 (Homo sapiens) (UniProt Q8NH61)
T14 sequence (whole entry): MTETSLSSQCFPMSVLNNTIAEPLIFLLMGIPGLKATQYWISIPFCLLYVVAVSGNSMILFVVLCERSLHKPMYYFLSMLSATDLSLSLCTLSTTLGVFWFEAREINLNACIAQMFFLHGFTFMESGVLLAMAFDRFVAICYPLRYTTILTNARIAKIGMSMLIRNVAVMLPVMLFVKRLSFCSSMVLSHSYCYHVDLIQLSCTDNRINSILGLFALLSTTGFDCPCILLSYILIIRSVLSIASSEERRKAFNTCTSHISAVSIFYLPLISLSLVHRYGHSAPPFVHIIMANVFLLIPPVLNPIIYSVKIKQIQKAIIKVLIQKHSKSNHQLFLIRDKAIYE
Summary of the method: as §1

OR51G1 (Homo sapiens) = biological target: T15, OR51G1 (Homo sapiens) (UniProt Q8NGK1)
T15 sequence (whole entry): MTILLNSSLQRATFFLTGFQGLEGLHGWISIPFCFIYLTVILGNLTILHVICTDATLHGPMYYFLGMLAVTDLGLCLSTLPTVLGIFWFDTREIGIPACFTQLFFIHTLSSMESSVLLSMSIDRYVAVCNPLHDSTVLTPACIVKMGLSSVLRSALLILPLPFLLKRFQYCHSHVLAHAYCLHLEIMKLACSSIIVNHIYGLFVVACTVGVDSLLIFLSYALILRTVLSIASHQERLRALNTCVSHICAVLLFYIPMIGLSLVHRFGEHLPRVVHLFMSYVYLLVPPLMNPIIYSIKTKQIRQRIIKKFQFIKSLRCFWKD
Summary of the method: as §1

OR51G2 (Homo sapiens) = biological target: T16, OR51G2 (Homo sapiens) (UniProt Q8NGK0)
T16 sequence (whole entry): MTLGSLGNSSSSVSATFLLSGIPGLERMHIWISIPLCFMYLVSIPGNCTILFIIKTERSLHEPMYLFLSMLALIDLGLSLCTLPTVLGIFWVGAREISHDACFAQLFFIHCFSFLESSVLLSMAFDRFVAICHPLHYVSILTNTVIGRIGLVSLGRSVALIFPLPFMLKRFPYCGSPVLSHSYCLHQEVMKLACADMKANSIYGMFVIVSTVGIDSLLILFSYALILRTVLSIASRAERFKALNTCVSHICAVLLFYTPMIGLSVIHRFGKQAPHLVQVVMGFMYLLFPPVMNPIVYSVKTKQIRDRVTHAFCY
Summary of the method: as §1

OR51I1 (Homo sapiens) = biological target: T17, OR51I1 (Homo sapiens) (UniProt Q9H343)
T17 sequence (whole entry): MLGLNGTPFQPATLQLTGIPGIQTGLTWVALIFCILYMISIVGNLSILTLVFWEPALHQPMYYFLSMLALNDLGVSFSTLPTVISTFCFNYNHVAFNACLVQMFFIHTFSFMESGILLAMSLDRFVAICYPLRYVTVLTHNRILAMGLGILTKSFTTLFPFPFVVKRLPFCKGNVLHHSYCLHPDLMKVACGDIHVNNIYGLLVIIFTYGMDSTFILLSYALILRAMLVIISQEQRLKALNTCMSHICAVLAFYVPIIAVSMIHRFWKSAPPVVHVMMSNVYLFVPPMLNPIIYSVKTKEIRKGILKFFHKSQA
Summary of the method: as §1

Measured: odorant receptor agonist call

Cc1cnc(C)c(C)n1
inactive: all assays above
